Assay outcomes (PubChem)
Diaphorase inh: diaphorase inhibition or chemical oxidation counter-screen; diaphorase resazurin-to-resorufin fluorescence, NADH, 16 min; bacterial (C. kluyveri) enzyme, not human; AID 1217; inhibition, % at 20 µM; hit rate 0.69% among 190,000;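 active = primary screen inhibition at 20 µM above a set limit, cut at about 50% in these data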;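 also: plate controls were DMSO with full reaction for no effect and wells lacking NADH for full effect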
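Test system: diaphorase enzyme from Clostridium kluyveri; amount: diaphorase at 0.14 U/mL in enzyme working solution; detection: fluorescence of resorufin formed from resazurin, Ex 544/Em 590 nm; times: reaction incubation of 16 min at room temperature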
DTT redox prof: compounds producing H2O2 with reducing agent – biochemical, NIH compound library profiling, artefact control for MLSCN library redox annotation, primary screen; DTT-dependent redox cycling H2O2, phenol red/HRP absorbance; 100% = 100 µM peroxide control, 0% = buffer; activation, % at 10 µM; hit rate 0.03% among 200,000; AID 878;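 active = activation of at least 50% relative to the plate's high and low controls in the primary single-dose screen; inactive = activation below 50%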;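 also: compound incubated with DTT at 0.8 mM final as the reducing agent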
L major viab: Leishmania major promastigote growth inhibition; Leishmania major promastigotes, resazurin fluorescence viability; AID 1063; inhibition, % at 10 µM; hit rate 9% among 200,000;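 also: promastigotes grown with compound for 44 hours at 28 °C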
PfGluPho inh: PfG6PD (Plasmodium falciparum) enzyme inhibition. AID 504690. inhibition, % at 20 µM. hit rate 0.78% among 350,000. PfGluPho enzyme, NADPH resazurin-diaphorase fluorescence;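 active = inhibition reaching at least a set limit at 20 µM in the primary screen, cut at about 59% in these data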;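 also: 0% = DMSO wells with substrate and 100% = DMSO wells lacking glucose-6-phosphate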
G6PDH CS: counter-screen for G6PDH assay hits: L. mesenteroides G6PDH inhibition; inhibition, % at 5 µM; hit rate 0.12% among 200,000; Purified L. mesenteroides G6PDH, diaphorase/resazurin coupled fluorescence, 45 min
Diaphorase act: diaphorase activation or chemical reduction counter-screen; Diaphorase/resazurin coupled assay, resorufin fluorescence, 16 min; active compounds read high; 1 = vehicle wells, 0 = NADH-free wells; activation factor at 20 µM; hit rate 0.005% among 190,000; AID 1229;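 active = diaphorase activity raised at least twofold by the compound at 20 µM; inactive = activation factor below 2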
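Assay system: bacterial diaphorase enzyme (C. kluyveri) / Input: enzyme 0.07 U/mL final / Medium: 50 mM HEPES pH 7.4 with 4.542 mM MgCl2, 0.005% Tween 20 / Doses: single compound dose of 20 µM, 1% DMSO final / Incubation: 16 min enzyme reaction, ambient temperature / Signal: fluorescence, excitation 544 nm and emission 590 nm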
Active calls of the source: *; x = not tested or not shown. Only a selection was taken, and hits are over-represented in it overall. Rule as the data show it, unless noted: active = inhibition above about 50%; inactive = the rest.

SMILES | Diaphorase inh | DTT redox prof | L major viab | PfGluPho inh | G6PDH CS | Diaphorase act
COCCCNC(=O)c1ccc2c3c(onc13)-c1ccccc1C2=O | x | x | x | 16 | x | x
CC1CCC(NC(=O)CN2C(=O)c3cccnc3Oc3ccc(Cl)cc32)CC1 (centres undefined) | x | x | x | -4 | x | x
Clc1cc(Br)ccc1OCCCn1ccnc1 | 4 | 0 | 97* | -7 | 3 | 1
C=CCNC(=O)c1oc2ccc(S(=O)(=O)N(CC)CC)cc2c1C | -5 | 1 | 98* | -13 | 4 | 1.1
COC(=O)Cn1c(C)nc([N+](=O)[O-])c1Br | 6 | 0 | 2 | -2 | 3 | 0.9
O=C(Cc1ccc(Cl)cc1Cl)Nc1cccc(S(=O)(=O)Nc2ccccc2F)c1 | 9 | 0 | 75* | 70* | -1 | 0.9
COc1ccc(OC)c(/C=C/C(=O)Oc2ccc(C(C)=O)cc2)c1 | x | x | x | 16 | x | x
O=C(NNC(=O)c1ccc(F)cc1)C(=O)N1CCCCC1 | 11 | -1 | 95* | -10 | -10 | 0.9
COc1ccccc1Cn1c(C)nc2ccccc21 | x | x | x | 0 | x | x
Cc1cccc(N2CCN(C(=O)c3cc(S(=O)(=O)N(C)C)ccc3N3CCCC3)CC2)c1C | 17 | 0 | 54* | 3 | -7 | 0.8
COc1ccc(/C=C2\CCC/C(=C\C=N\N(C)C)C2=O)cc1 | 4 | -1 | 93* | 12 | 0 | 1
Cc1cccc(NC(=O)c2nc[nH]c2C(=O)NCC(=O)OC(C)(C)C)c1 | x | x | x | 13 | x | x
N#CCSc1nc(Nc2ccc3c(c2)OCO3)c2ccccc2n1 | 33 | 0 | 14 | 26 | 7 | 0.7
COC(=O)C1=C(C)N(c2cc(Cl)cc(Cl)c2)C(=O)C1 | 7 | -1 | 87* | -3 | 11 | 0.9
CCn1c(O)c(N=NC(=O)CNC(=O)c2ccco2)c2ccccc21 | 4 | 0 | 1 | -9 | -9 | 1
CCOC(=O)c1cc2c(=O)n3ccccc3nc2n(Cc2ccco2)c1=NC(=O)c1ccccc1OC | 80* | 1 | 23 | 7 | -1 | 0.2
COc1cccc(N=Nc2c(N)[nH]n3c(=O)cc(-c4ccccc4)nc23)c1 | 10 | -4 | 92* | 1 | 7 | 0.9
Cc1ccc(Cn2ncc(Cl)c(Cl)c2=O)cc1 | 11 | 0 | 60* | 6 | 5 | 0.9
O=C(NC1CCCC1)c1ccc2nc[nH]c2c1 | 14 | -4 | -7 | -21 | 2 | 0.9
C=C(C)Cn1c(C)cc(C)c(S(=O)(=O)c2cccc(C)c2)c1=O | 16 | -2 | 96* | 22 | 14 | 0.8
O=C(NCCc1ccccc1)C1CCCN1S(=O)(=O)c1ccccc1 (centres undefined) | 4 | -2 | 0 | -2 | 5 | 1
COc1ccc(C2C(CN3CCOCC3)C(=O)N2c2ccccc2)cc1 (centres undefined) | 4 | -1 | -3 | -8 | 7 | 1
Cc1ccc(S(=O)(=O)Nc2ccccc2C(N)=O)cc1 | -2 | 0 | -2 | -19 | 2 | 1
CC(=O)C(N=Nc1ccccc1)(Sc1nnc(-c2ccccc2)n1-c1ccccc1)C(=O)Nc1ccccc1 (centres undefined) | 16 | -4 | 78* | -3 | 4 | 0.8
Cc1cc(SCC(=O)c2ccc(O)c(O)c2)nc2ccccc12 | 50* | -1 | -11 | -26 | 2 | 0.5
SMILES | Diaphorase inh | DTT redox prof | L major viab | PfGluPho inh | G6PDH CS | Diaphorase act
CN(CC(=O)Nc1c(Cl)cccc1Cl)C(=O)c1ccc2ccccc2n1 | x | x | x | 0 | x | x
N=c1n(CC(=O)c2cccc([N+](=O)[O-])c2)c2ccccc2n1Cc1ccccc1 | 3 | 0 | 63* | 20 | 1 | 1
Cc1cccc2sc(NNC(=O)c3ccc(S(=O)(=O)N4CCc5ccccc5C4)cc3)nc12 | -4 | 1 | 99* | 5 | 4 | 1
CCCN(CCC)CCCNC(=S)Nc1ccc2nc(N3CCN(C)CC3)cc(C)c2c1 | -20 | -1 | 65* | 9 | 3 | 1.2
CCn1c(C)[n+](Cc2ccccc2)c2ccc(Cl)cc21 | 3 | 0 | 9 | 4 | 1 | 1
CCNC(=O)COC(=O)c1cccc(Br)c1 | x | x | x | -4 | x | x
CN(CC(=O)Nc1cccc(F)c1)C(=O)c1cc(S(=O)(=O)N2CCCCC2)ccc1N1CCOCC1 | x | x | x | 0 | x | x
O=C(NCCN1CCN(C(=O)c2cccs2)CC1)C(=O)Nc1ccc(Br)cc1 | -6 | 1 | 73* | -20 | 6 | 1.1
COc1ccc2[nH]c(=O)c(CN(Cc3cccs3)S(=O)(=O)c3c(C)ccc4nsnc34)cc2c1 | 10 | 0 | 98* | 3 | 12 | 0.9
CCOC(=O)C(C(=O)OCC)C(C[N+](=O)[O-])c1ccccc1 (centres undefined) | 18 | -2 | 2 | -14 | 1 | 0.8
O=C(Nc1ccc(Cl)c(Cl)c1)N(Cc1cccnc1)Cc1ccco1 | 22 | -3 | 100* | 13 | 0 | 0.8
Cc1cc(N/N=C/c2ccccc2Br)nc2ccccc12 | -2 | 0 | 52* | 35 | -22 | 1
Cc1ccc2c(c1)cc(CN(Cc1cccnc1)C(=O)c1ccccc1)c1nnnn12 | x | 7 | 48 | -4 | 14 | x
O=C(Cc1c(F)cccc1Cl)Nc1cccc(S(=O)(=O)NC2=NCCCCC2)c1 | x | x | x | 6 | x | x
O=C1NC2(CCCCC2)C(=O)N1Cc1cccc(C(F)(F)F)c1 | 3 | -1 | 98* | -17 | -4 | 1
CN(C)CCCNC(=S)Nc1ccc(-c2ccccc2)cc1 | x | x | x | -21 | x | x
CCOC(=O)C1=C(C)N=C2c3ccccc3C(=O)C2C1c1ccc(Cl)cc1 (centres undefined) | 11 | -1 | 96* | 12 | 3 | 0.9
N#CC1=C(N)OC2=C(C(=O)CC(c3ccccc3)C2)C1c1cccnc1 (centres undefined) | -16 | 1 | 93* | -5 | 0 | 1.2
CCOC(=O)c1sc(Nc2nc(C)cc(C)n2)nc1C | x | x | x | -2 | x | x
c1ccc2c(N3CCOCC3)nc(-c3ccncc3)nc2c1 | 4 | 2 | 92* | -4 | 0 | 1
NS(=O)(=O)c1ccc(NC(=O)c2ccc(S(=O)(=O)N3CCc4ccccc43)cc2)cc1 | 21 | -1 | -7 | 22 | -4 | 0.8
